Consider 14 compounds from ChEMBL document CHEMBL1649408, “Synthesis and in vitro antimycobacterial activity of 8-OCH(3) ciprofloxacin methylene and ethylene isatin derivatives” (Eur J Med Chem, 2011).

In experiment [1] the test system is Mycobacterium tuberculosis. The experiment is described as follows: Antimycobacterial activity against multidrug-resistant Mycobacterium tuberculosis 09710 after 7 days by serial double dilution technique. Type of experiment: functional. To be noted: Mycobacterium tuberculosis, 09710, 168 h. In short, it runs like this:
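MDR strain (resistant to RIF, INH, EMB, SM), clinical isolate, tested by rapid direct susceptibility test. Compounds two-fold diluted in 2× Advanced Middlebrook 7H9 broth, final 256 to 1 µg/ml, mixed 1:1 with suspension containing 4 × 10^-3 mg cells. Incubated sealed at 37 °C in wet box; read at 3 days, redetermined at 7 days by high-magnification visual system. MIC = complete growth inhibition.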

The subject of experiment [2] is Mycobacterium tuberculosis. As to the kind of experiment: Ratio of compound MIC to ciprofloxacin MIC for multidrug-resistant Mycobacterium tuberculosis 09710. Type of experiment: functional.

≈ marks a conversion by molar mass, not a printed value.

In the case of `COc1c(N2CCNCC2)c(F)cc2c(=O)c(C(=O)O)cn(C3CC3)c12`, 11.1 µM (≈ 4 µg/mL) was the least that counted as inhibitory in experiment [1] (MIC).

The compound `COc1c(N2CCN(CN3C(=O)C(=O)c4ccccc43)CC2)c(F)cc2c(=O)c(C(=O)O)cn(C3CC3)c12` registered an MIC in experiment [1] of 30.8 µM (≈ 16 µg/mL).

Compound `COc1c(N2CCN(CN3C(=O)C(=O)c4cc(F)ccc43)CC2)c(F)cc2c(=O)c(C(=O)O)cn(C3CC3)c12` registered an MIC in experiment [1] of 14.9 µM (≈ 8.01 µg/mL).

Consider `COc1c(N2CCN(CN3C(=O)/C(=N\O)c4ccccc43)CC2)c(F)cc2c(=O)c(C(=O)O)cn(C3CC3)c12`, for which, in experiment [1], the MIC was 29.9 µM (≈ 16 µg/mL).

With `COc1c(N2CCN(CN3C(=O)/C(=N\O)c4cc(F)ccc43)CC2)c(F)cc2c(=O)c(C(=O)O)cn(C3CC3)c12`, 14.5 µM (≈ 8.01 µg/mL) was the least that counted as inhibitory in experiment [1] (MIC). Compared with the last compound, the MIC is about 2.1-fold lower.

Take `CO/N=C1\C(=O)N(CN2CCN(c3c(F)cc4c(=O)c(C(=O)O)cn(C5CC5)c4c3OC)CC2)c2ccccc21`: the lowest concentration to inhibit growth in experiment [1] (MIC) was 14.6 µM (≈ 8.01 µg/mL). This MIC and that of the compound before are within 1.5-fold of each other.

On to `CO/N=C1\C(=O)N(CN2CCN(c3c(F)cc4c(=O)c(C(=O)O)cn(C5CC5)c4c3OC)CC2)c2ccc(F)cc21`, for which inhibition of growth in experiment [1] (MIC) required 7.05 µM (≈ 4 µg/mL). In addition, the Ratio in experiment [2] is reported as 3.5.

In experiment [1], `CCO/N=C1\C(=O)N(CN2CCN(c3c(F)cc4c(=O)c(C(=O)O)cn(C5CC5)c4c3OC)CC2)c2ccccc21` yielded an MIC of 28.4 µM (≈ 16 µg/mL).

As to `COc1c(N2CCN(CN3C(=O)/C(=N\NC(N)=O)c4ccccc43)CC2)c(F)cc2c(=O)c(C(=O)O)cn(C3CC3)c12`, the MIC in experiment [1] stood at 6.93 µM (≈ 4 µg/mL). Also, in experiment [2], the Ratio turned out to be 3.5.

In turn, `COc1c(N2CCN(CN3C(=O)/C(=N\NC(N)=O)c4cc(F)ccc43)CC2)c(F)cc2c(=O)c(C(=O)O)cn(C3CC3)c12` gave an MIC in experiment [1] of 6.72 µM (≈ 4 µg/mL). Further, in experiment [2], the Ratio is 3.5.

Take `COc1c(N2CCN(CN3C(=O)/C(=N\NC(N)=S)c4ccccc43)CC2)c(F)cc2c(=O)c(C(=O)O)cn(C3CC3)c12`: 6.75 µM (≈ 4.01 µg/mL) was the least that counted as inhibitory in experiment [1] (MIC). For the same compound, the Ratio in experiment [2] was determined as 3.5.

For the compound `O=C(O)c1cn(C2CC2)c2cc(N3CCNCC3)c(F)cc2c1=O` [CIPROFLOXACIN], 24.2 µM (≈ 8.01 µg/mL) was the least that counted as inhibitory in experiment [1] (MIC).

For `NNC(=O)c1ccncc1` [ISONIAZID], inhibition of growth in experiment [1] (MIC) required 467 µM (≈ 64 µg/mL).

For `CO[C@H]1/C=C/O[C@@]2(C)Oc3c(C)c(O)c4c(O)c(c(/C=N/N5CCN(C)CC5)c(O)c4c3C2=O)NC(=O)/C(C)=C\C=C\[C@H](C)[C@H](O)[C@@H](C)[C@@H](O)[C@@H](C)[C@H](OC(C)=O)[C@@H]1C` [RIFAMPIN], in experiment [1], the MIC is above 311 µM.
